# Measured values reported in ChEMBL document CHEMBL4190332, “Design and Optimization of Benzopiperazines as Potent Inhibitors of BET Bromodomains” (ACS Med Chem Lett, 2017).
# Columns and labels:
# [1] = molecular target: T1, Bromodomain-containing protein 4 (Homo sapiens, UniProt O60885); assay: Inhibition of His-epitope tagged BRD4 bromodomain 1 (44 to 168 residues) (unknown origin) using biotinylated K5,8,12,16 tetra-acetylated histone H4 (1 to 20 residues) peptide as substrate measured after 1 hr by Alphascreen assay
# In short: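 Binding to the isolated BRD4 first bromodomain was measured by AlphaScreen. Each IC50 is the mean of at least two separate assay runs.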
# [2] = Drug uptake in po dosed mouse plasma; assay type: ADME, organism-based; details: in vivo
# [3] = Stability in mouse liver microsomes assessed as parent compound remaining after 30 mins; assay type: ADME, microsome; details: read-out: Stability
# In short: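 Compound was incubated with mouse liver microsomes for 30 minutes. The read-out was the percent of compound remaining.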
# MV4-11 [4] = assay: Growth inhibition of human MV411 cells after 72 hrs by Celltiter-Glo luminescent cell viability assay; assay type: functional; details: MV4-11, 72 h
# In short: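 Anti-proliferative activity was tested in MV-4-11 cells. Each GI50 is the mean of at least two separate assay runs.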
# [5] = Half life in mouse plasma; assay type: ADME, cell-free
# In short: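 Compound stability in mouse plasma, expressed as a half-life.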
# [6] = Chemical stability of the compound in acid; assay type: physicochemical
# [7] = Toxicity in po dosed athymic Hsd:Foxn1nu mouse administered twice daily for 5 days; assay type: organism-based; details: in vivo
# In short: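 Tolerability study in athymic nude mice given repeat oral doses twice daily for five days. The value reported is the estimated maximum tolerated dose.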
# Mus musculus = assay: Reduction in MYC mRNA level in tumor of athymic Hsd:Foxn1nu mouse xenografted with human MV411 cells at 12.5 mg/kg, po administered as single dose measured after 4 hrs by qRT-PCR analysis relative to control; assay type: functional
# In short: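 Athymic nude mice bearing MV-4-11 xenografts received a single oral dose of 12.5 mg/kg. Tumor MYC levels were compared with those of vehicle-treated mice.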
# MV4-11 [8] = assay: Antitumor activity against human MV411 cells xenografted in athymic Hsd:Foxn1nu mouse assessed as tumor growth inhibition at 12.5 mg/kg, po administered twice daily for 20 days measured weekly twice during compound dosing relative to control; assay type: functional; details: MV4-11, po, 480 h, read-out: TGI
# [9] = Drug uptake in athymic Hsd:Foxn1nu mouse plasma assessed as unbound fraction at 5 mg/kg, po administered as single dose by mass spectrometric analysis; assay type: ADME, organism-based; details: in vivo
# [10] = molecular target: T1, Bromodomain-containing protein 4; assay: Inhibition of BRD4 in human MV411 cells assessed as reduction in MYC mRNA expression; assay type: cell-based
IC50 [1],remaining at 0.5 h [3],GI50 (MV4-11 [4]),half-life [5],Structure (SMILES),other results
60 nM,100%,270 nM,> 24 min,CC(=O)N1c2ccc(-c3cnn(C4CNC4)c3)cc2N(C(=O)C2CC2)C[C@@H]1C,Drug uptake [2]: Not Active
370 nM,100%,440 nM,> 24 min,CC(=O)N1c2ccc(-c3cnn(C4COC4)c3)cc2N(C(=O)C2CC2)C[C@@H]1C,Stability [6]: Unstable
> 50000 nM,,,,CC(=O)N1c2ccccc2N(C(=O)c2ccccc2)C[C@@H]1C,
1400 nM,11%,550 nM,18 min,CCC(=O)N1c2ccc(-c3ccc(S(C)(=O)=O)cc3)cc2N(C(=O)c2ccco2)C[C@@H]1C,
> 50000 nM,,,,CC(=O)N1c2ccccc2N(C(=O)CC(C)C)C[C@@H]1C,
1600 nM,,400 nM,,CC(=O)N1c2ccc(-c3ccc(S(C)(=O)=O)cc3)cc2N(C(=O)c2ccco2)C[C@@H]1C,
1600 nM,,350 nM,,CC(=O)N1c2ccc(-c3ccccc3)cc2N(C(=O)c2ccco2)C[C@@H]1C,
760 nM,19%,280 nM,> 24 min,C[C@H]1CN(C(=O)c2ccco2)c2cc(-c3ccc(S(C)(=O)=O)cc3)ccc2N1C(=O)C1CC1,
380 nM,,210 nM,,CC(=O)N1c2ccc(-c3cnn(C)c3)cc2N(C(=O)c2ccco2)C[C@@H]1C,
420 nM,24%,580 nM,,CC(=O)N1c2ccc(-c3cnn(C(C)C)c3)cc2N(C(=O)C2CC2)C[C@@H]1C,
14000 nM,,,,CC(=O)N1c2ccccc2N(C(=O)c2ccco2)C[C@@H]1C,
1700 nM,100%,830 nM,> 24 min,CC(=O)N1c2ccc(-c3ccc(S(C)(=O)=O)cc3)cc2N(C(=O)C2CC2)C[C@@H]1C,
380 nM,100%,120 nM,3 min,CC(=O)N1c2ccc(-c3ccc(C(=O)N4CCNCC4)cc3)cc2N(C(=O)C2CC2)C[C@@H]1C,
650 nM,14%,320 nM,22 min,COC(=O)N1c2ccc(-c3ccc(S(C)(=O)=O)cc3)cc2N(C(=O)c2ccco2)C[C@@H]1C,
260 nM,99%,350 nM,6 min,CC(=O)N1c2ccc(-c3ccc(S(C)(=O)=O)cc3)cc2N(C(=O)OC(C)C)C[C@@H]1C,
790 nM,,770 nM,,CNC(=O)c1cccc(-c2ccc3c(c2)N(C(=O)c2ccco2)C[C@H](C)N3C(C)=O)c1,
43000 nM,,,,CC(=O)N1c2ccccc2N(C(=O)C2CCCC2)C[C@@H]1C,
> 25000 nM,,,,C[C@H]1CN(C(=O)c2ccco2)c2cc(-c3ccc(S(C)(=O)=O)cc3)ccc2N1C=O,

Structure (SMILES),IC50 [1],remaining at 0.5 h [3],GI50 (MV4-11 [4]),half-life [5],other results
CC(=O)N1c2ccc(-c3ccc(N4CCS(=O)(=O)CC4)cc3)cc2N(C(=O)C2CC2)C[C@@H]1C,100 nM,95%,220 nM,> 24 min,MTD at 120 h [7]: 12.5 mg/kg; fold change (FC) (Mus musculus): 0.2; inhibition in vivo at 12.5 mg/kg (MV4-11 [8]): 100%; Drug uptake(free) [9]: Not Active; IC50 [10]: 460 nM
